pEC50: −log10 of the molar value. Calls of active or inactive are those of the source.

Data set [1] can be described thus: Toxicity in C57BL/6 mouse assessed as decreased contextual memory retrieval. The note with it: in vivo. The gist of the method: (§1)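 Fear conditioning in wild-type and GPR68 KO C57BL/6J congenic mice. Training was 8 min: 3 pairings of a 30-s, 90 dB, 5 kHz tone with a 2-s, 0.6 mA foot shock. Context freezing scored at 24 h over 5 min; cue test at 48 h over 6 min. Freezing defined as no movement for 0.5 s. Compound 10 mg/kg in 10% Tween 80 or saline, 30 min before training. n=6–8 per group. Two-way ANOVA with Bonferroni post-hoc test.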

Data set [2] can be described thus: Positive allosteric modulator activity at GPR68 R189M mutant transfected in human HEK293T cells assessed as proton-mediated calcium release at 10 uM incubated for 10 mins by Fluo-4 Direct calcium dye based FLIPR assay (reference value: 1.43 +/- 0.01 %). The note with it: HEK-293T, condition central nervous system disease.
Data set [3] can be described thus: Positive allosteric modulator activity at GPR68 R189L mutant transfected in human HEK293T cells assessed as proton-mediated calcium release at 10 uM incubated for 10 mins by Fluo-4 Direct calcium dye based FLIPR assay (reference value: 1.42 +/- 0.01 %). The note with it: HEK-293T, condition central nervous system disease.
Data set [4] has as its target C-X-C chemokine receptor type 4 (Homo sapiens) (UniProt P61073). The data set can be described thus: Agonist activity against CXCR4 receptor (unknown origin) transfected in human HEK293T cells at 10 uM incubated for 15 mins in presence of CXCL12 by luminescence counter analysis. The format is functional, cell-based. The gist of the method:
(§2)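 HEK293-T cells transiently transfected with CXCR4 and the GloSensor cAMP reporter, plated in DMEM with 1% dialyzed FBS. Test compound at 10 μM in 20 mM HEPES/HBSS, pH 7.4, 15 min at room temperature. Agonist mode: luciferin (4 mM final) plus 200 nM isoproterenol added, 20 min. Antagonist mode: compound 10 min, then reference agonist at EC80 for 10 min, then luciferin/isoproterenol. Luminescence read. CXCL12 (1 or 3 μM) is the agonist control and AMD3100 (10 μM) the antagonist control. n=2.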

Data set [5] concerns the target T1, G-protein coupled receptor 68 (Homo sapiens, UniProt Q15743). Description: Positive allosteric modulator activity at GPR68 expressed in human HEK293T cells assessed as cAMP production in presence of H+ proton by Split-luciferase based luminescence counter analysis (reference value: 26.4 to 43.8 %). Type of data set: functional, cell-based. The note with it: filed as positive allosteric modulator. The gist of the method: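 Proton concentration-response of GPR68 (wild type or E160A/K/Q, R189L/M, H269F mutants) in transiently transfected HEK293-T cells. Read-out: GloSensor cAMP, with luciferin loading 90 min at 37°C at pH 8.4. Run with and without increasing modulator concentrations; 20 min at room temperature before luminescence. Proton KA fixed to the proton EC50 without modulator. KB, τA, α, β fitted globally with an operational allosteric model. n=4.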
In general terms: Cyclic AMP is a second messenger, typically raised through Gs and lowered through Gi signalling.

Data set [6] in a line: Positive allosteric modulator activity at GPR68 R189L mutant transfected in human HEK293T cells assessed as proton-mediated calcium release at 10 uM incubated for 10 mins by Fluo-4 Direct calcium dye based FLIPR assay (reference value: 6.85 +/- 0.02). The note with it: HEK-293T. Type of data set: cell-based.
The nature of data set [7]: Positive allosteric modulator activity at GPR68 H269F mutant transfected in human HEK293T cells assessed as proton-mediated calcium release at 10 uM incubated for 10 mins by Fluo-4 Direct calcium dye based FLIPR assay (reference value: 1.57 +/- 0.01 %). Particulars: HEK-293T, condition central nervous system disease.
Data set [8] is described as follows: Positive allosteric modulator activity at GPR68 R189M mutant transfected in human HEK293T cells assessed as proton-mediated calcium release at 10 uM incubated for 10 mins by Fluo-4 Direct calcium dye based FLIPR assay (reference value: 6.77 +/- 0.01). Type of data set: cell-based. The note with it: HEK-293T.
The nature of data set [9]: Positive allosteric modulator activity at GPR68 H269F mutant transfected in human HEK293T cells assessed as proton-mediated calcium release at 10 uM incubated for 10 mins by Fluo-4 Direct calcium dye based FLIPR assay (reference value: 6.44 +/- 0.02). Type of data set: cell-based. Particulars: HEK-293T.
Data set [10] can be described thus: Toxicity in C57BL/6 mouse assessed as cued memory retrieval by Morris water maze test. Particulars: in vivo.
Data set [11] is filed under the species Mus musculus. The data set can be described thus: Antipsychotic activity against GPR68 knockout C57BL/6 mouse assessed as cued memory retrieval by Morris water maze test. The format is functional, organism-based.
Data set [12] can be described thus: Toxicity in C57BL/6 mouse assessed as improvement in learning and spatial memory at 30 mg/kg administered for 30 mins by hidden platform test. The format is organism-based. Particulars: in vivo, 0.5 h.
The target of data set [13] is T1, G-protein coupled receptor 68. Description: Positive allosteric modulator activity at GPR68 expressed in human HEK293T cells assessed as proton-mediated phosphatidylinositol hydrolysis on pH 8.4 at 10 uM incubated for 20 mins by TriLuxMicroBeta counter analysis. The format is functional, cell-based. The gist of the method:
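GPR68-transfected HEK293-T cells labeled overnight with 3H-inositol (1 μCi/well) in inositol-free DMEM with 5% dialyzed FBS. Treated for 20 min at pH 8.4 in HBSS with 10 mM HEPES, 10 mM MES and 20 mM LiCl, compound at 10 μM. Extracted with 50 mM ice-cold formic acid, 30 min at 4°C. Captured on YSi beads and counted (cpm/well). n=3. 4-parameter logistic fit.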

A short description of data set [14]: Positive allosteric modulator activity at GPR68 E160Q mutant transfected in human HEK293T cells assessed as proton-mediated calcium release at 10 uM incubated for 10 mins by Fluo-4 Direct calcium dye based FLIPR assay (reference value: 6.86 +/- 0.04). Type of data set: cell-based. The note with it: HEK-293T.
Data set [15] can be described thus: Positive allosteric modulator activity at GPR68 E160Q mutant transfected in human HEK293T cells assessed as proton-mediated calcium release at 10 uM incubated for 10 mins by Fluo-4 Direct calcium dye based FLIPR assay (reference value: 1.25 +/- 0.01 %). The note with it: HEK-293T, condition central nervous system disease.
The species named for data set [16] is Mus musculus. Description: […] activity against GPR68 knockout C57BL/6 mouse assessed as contextual memory retrieval. Type of data set: functional, organism-based. Put shortly: as §1
The nature of data set [17]: Toxicity in C57BL/6 mouse assessed as improvement in contextual memory at 10 to 30 mg/kg administered for 30 mins. Particulars: in vivo, 0.5 h, dose 10-30 mg/kg. The format is organism-based.
A short description of data set [18]: Toxicity in C57BL/6 mouse assessed as improvement in cue memory at 10 to 30 mg/kg administered for 30 mins by Morris water maze test. The format is organism-based. The note with it: in vivo, 0.5 h, dose 10-30 mg/kg.
Data set [19] is described as follows: Toxicity in C57BL/6 mouse assessed as improvement in learning and spatial memory at 10 mg/kg administered for 30 mins by hidden platform test. The format is organism-based. Particulars: in vivo, 0.5 h.
Data set [20] addresses C-X-C chemokine receptor type 4 (Homo sapiens) (UniProt P61073). The data set can be described thus: Antagonist activity against CXCR4 receptor (unknown origin) transfected in human HEK293T cells at 10 uM incubated for 15 mins in presence of AMD3100 by luminescence counter analysis. Type of data set: functional, cell-based. Put shortly: as §2
Data set [21] is described as follows: Positive allosteric modulator activity at GPR68 E160K mutant transfected in human HEK293T cells assessed as proton-mediated calcium release at 10 uM incubated for 10 mins by Fluo-4 Direct calcium dye based FLIPR assay (reference value: 6.79 +/- 0.02). Type of data set: cell-based. The note with it: HEK-293T.
Data set [22] deals with T1, G-protein coupled receptor 68. The data set can be described thus: Positive allosteric modulator activity at GPR68 expressed in human HEK293T cells assessed as proton-mediated calcium release at 10 uM incubated for 10 mins by Fluo-4 Direct calcium dye based FLIPR assay (reference value: 1.30 %). Type of data set: functional, cell-based.
The target is the same in data set [23]. The data set can be described thus: Positive allosteric modulator activity at GPR68 expressed in human HEK293T cells assessed as cAMP production in presence of H+ proton by Split-luciferase based luminescence counter analysis (reference value: 6.53 to 6.72). The format is functional, cell-based.
The nature of data set [24]: Positive allosteric modulator activity at GPR68 E160K mutant transfected in human HEK293T cells assessed as proton-mediated calcium release at 10 uM incubated for 10 mins by Fluo-4 Direct calcium dye based FLIPR assay (reference value: 1.38 +/- 0.01 %). Particulars: HEK-293T, condition central nervous system disease.
Data set [25] deals with T2, G-protein coupled receptor 65 (Homo sapiens, UniProt Q8IYL9). The data set can be described thus: Antagonist activity against GPR65 (unknown origin) transfected in human HEK293T cells incubated for 15 mins by luminescence counter analysis. The format is functional, cell-based. The note with it: filed as antagonist. The gist of the method: (§3)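 GloSensor split-luciferase cAMP assay. HEK293-T cells transiently co-transfected with GPR65 (wild type or the D153A, R187L, F242A or Y272A mutant) and GloSensor 7A reporter. Cells plated in DMEM with 1% dialyzed FBS for at least 6 h, then loaded with luciferin (4 mM, in drug buffer pH 8.4) for 90 min at 37°C. Compounds added at set pH in HBSS with 10 mM HEPES/10 mM MES, with TAPS for higher pH. Luminescence read after about 20 min at room temperature. Data normalized to buffer basal and fitted to a 4-parameter logistic.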

The target in data set [26] is T2, G-protein coupled receptor 65. Description: Antagonist activity against GPR65 (unknown origin) transfected in human HEK293T cells incubated for 15 mins in presence of BTB09089 by luminescence counter analysis. Type of data set: functional, cell-based. The note with it: filed as antagonist. Put shortly: as §3

T1 sequence (Q15743 whole entry): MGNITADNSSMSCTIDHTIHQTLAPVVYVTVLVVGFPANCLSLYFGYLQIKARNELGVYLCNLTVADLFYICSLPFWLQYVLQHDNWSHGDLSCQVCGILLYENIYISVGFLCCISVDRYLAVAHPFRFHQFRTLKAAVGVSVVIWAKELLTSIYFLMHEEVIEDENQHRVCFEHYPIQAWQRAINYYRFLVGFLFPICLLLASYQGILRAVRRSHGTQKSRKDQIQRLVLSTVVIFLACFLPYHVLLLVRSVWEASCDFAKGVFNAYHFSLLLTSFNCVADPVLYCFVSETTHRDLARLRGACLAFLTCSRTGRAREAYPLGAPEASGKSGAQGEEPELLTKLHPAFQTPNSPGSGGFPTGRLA
T2 sequence (Q8IYL9 whole entry): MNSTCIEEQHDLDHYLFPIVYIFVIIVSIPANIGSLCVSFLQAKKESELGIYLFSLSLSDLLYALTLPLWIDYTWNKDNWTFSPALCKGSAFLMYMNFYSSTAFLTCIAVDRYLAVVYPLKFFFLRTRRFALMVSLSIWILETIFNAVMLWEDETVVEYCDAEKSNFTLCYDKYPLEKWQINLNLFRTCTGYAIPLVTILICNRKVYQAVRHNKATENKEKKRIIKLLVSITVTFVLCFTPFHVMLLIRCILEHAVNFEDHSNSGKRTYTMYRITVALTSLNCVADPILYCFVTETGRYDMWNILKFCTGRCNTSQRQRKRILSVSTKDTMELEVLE
C-X-C chemokine receptor type 4 (Homo sapiens), sequence (P61073 whole entry): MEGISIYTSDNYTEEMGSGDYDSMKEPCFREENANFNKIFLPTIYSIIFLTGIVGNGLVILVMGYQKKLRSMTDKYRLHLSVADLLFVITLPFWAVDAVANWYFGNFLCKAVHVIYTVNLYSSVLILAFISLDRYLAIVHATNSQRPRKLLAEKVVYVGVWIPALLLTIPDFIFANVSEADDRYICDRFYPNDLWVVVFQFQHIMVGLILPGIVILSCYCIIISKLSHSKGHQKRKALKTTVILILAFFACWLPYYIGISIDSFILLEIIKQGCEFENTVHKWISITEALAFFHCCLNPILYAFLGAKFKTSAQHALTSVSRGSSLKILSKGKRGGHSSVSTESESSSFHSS

In the case of `Nc1nc(NCc2ccccc2)nc(-c2cccc(CO)c2)n1` [ZINC32547799], the Activity entry in data set [1] is “Non-Toxic”; in [10] it was “Non-Toxic”; in data set [12], “Toxic”; in [17], “Non-Toxic”; in data set [18] it was “Non-Toxic”; in data set [19] it was “Non-Toxic”. The Emax (usually the greatest response seen or fitted, relative to the assay's reference) at 10 µM in [2] was determined as 1.35%; in [3], 1.36%; in [7], 1.52%; in [15], 1.21%; in data set [24] it was 1.38%. For the same compound, the outcome (in data set [4]; in the data set listed under Mus musculus [11]; in [13]; in the data set filed under Mus musculus [16]; in data set [20]) was inactive. Moreover, the figures for the Emax in data set [5] and in [22] were 43.1% and 1.33%, respectively. The pEC50 (usually the EC50 on a negative log10 scale, so that one unit is a factor of ten) was 6.89 in [6]; 6.73 in data set [8]; 6.47 in data set [9]; 6.63 in [14]; 6.80 in data set [21]; 6.80 in data set [23].

`Cc1nc(-c2ncccn2)sc1C(=O)O[C@@H](c1ccccc1)c1ccncc1`: the result in data set [25] and in [26] was Active.
